Structures can show the parent of a compound that is named as a salt. Marks after values point to notes of the source that are not given here.
Columns and labels:
[1] = Effect of intravenous IS on the elimination of intravenous PSP in rats; format: in vivo, rat; settings: for AUC(0-t) / clearance / MRT: male, Sprague-Dawley, rat, serum, iv, 5 mg/kg, mean ± S.E., n = 6; for AUC(0-t): AUC0-1440, area under concentration-time curve to 1440 min; for clearance: Cl, the clearance; for MRT: the mean residence time
How it was run: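 Male Sprague–Dawley rats (370–420 g), fasted 12 h, received IV PSP 5.0 mg/kg with or without IV IS 10.0 mg/kg in a crossover design with a 1-week washout. Blood was drawn at 30–1440 min and serum was deproteinized with methanol and basified with NaOH. Absorbance was read at 560 nm (calibration 0.39–12.5 μg/mL). Noncompartmental analysis; paired t-test.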

[2] = by OATs- and MRPs-mediated transports; cited from earlier work
[3] = Effect of oral indican on the pharmacokinetics of oral MTX in rats; format: in vivo, rat; settings: mean ± S.E., n = 5; for MRT: male, Sprague-Dawley, rat, serum, po, the mean residence time
How it was run: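 Male Sprague–Dawley rats (330–400 g), fasted 12 h, were given oral MTX 5.0 mg/kg alone or with oral indican 20.0 or 40.0 mg/kg in a parallel design. Serum MTX was measured by fluorescence polarization immunoassay (calibrated 0–1.0 μmol/L, LLOQ 0.01 μmol/L). Noncompartmental analysis: Cmax observed, AUC by trapezoidal rule to last point. Groups compared by one-way ANOVA with Scheffe's test.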

[4] = intravenous bolus of PSP 5.0 mg/kg alone
[5] = intravenous bolus of PSP 5.0 mg/kg with intravenous bolus of IS 10.0 mg/kg

O=S(=O)(O)Oc1c[nH]c2ccccc12 [IS, indoxyl sulfate]
Effect on the elimination of PSP (serum profiles) ([1]; intravenous IS 10.0 mg/kg with intravenous PSP 5.0 mg/kg): inhibited

CN(Cc1cnc2nc(N)nc(N)c2n1)c1ccc(C(=O)N[C@@H](CCC(=O)O)C(=O)O)cc1 [MTX, Methotrexate]
Fraction of MTX excreted via urine [2]: More than 80%
MRT ([3]; 5 mg/kg, oral MTX 5.0 mg/kg alone): 5.26 h
MRT ([3]; oral MTX 5.0 mg/kg coadministered with indican 20.0 mg/kg): 17 h
MRT ([3]; oral MTX 5.0 mg/kg coadministered with indican 40.0 mg/kg): 16 h
AUC0-2880, area under concentration-time curve to 2880 min ([3]; oral MTX 5.0 mg/kg alone): 63.6 ± 6.9^a μmole•min/L

O=S1(=O)OC(c2ccc(O)cc2)(c2ccc(O)cc2)c2ccccc21 [PSP, phenolsulfonphthalein]
AUC(0-t) [1, 4]: 21300 ng·h/mL
AUC(0-t) [1, 5]: 64700 ng·h/mL
clearance [1, 4]: 3.1 ± 0.4 mL/min/kg
clearance [1, 5]: 1 ± 0.3 mL/min/kg
MRT [1, 4]: 6.67 h
MRT [1, 5]: 9.54 h
